The source made the active and inactive calls. The rule behind the calls is not given here.
Assays:
[1] = biological target: T1, DNA topoisomerase 1 (Homo sapiens) (UniProt P11387); assay: Inhibition of recombinant topoisomerase 1 (unknown origin) assessed as DNA cleavage using 3'-[32P]-labeled 117-bp DNA oligonucleotide at 10 uM by PAGE assay
T1 sequence (whole entry): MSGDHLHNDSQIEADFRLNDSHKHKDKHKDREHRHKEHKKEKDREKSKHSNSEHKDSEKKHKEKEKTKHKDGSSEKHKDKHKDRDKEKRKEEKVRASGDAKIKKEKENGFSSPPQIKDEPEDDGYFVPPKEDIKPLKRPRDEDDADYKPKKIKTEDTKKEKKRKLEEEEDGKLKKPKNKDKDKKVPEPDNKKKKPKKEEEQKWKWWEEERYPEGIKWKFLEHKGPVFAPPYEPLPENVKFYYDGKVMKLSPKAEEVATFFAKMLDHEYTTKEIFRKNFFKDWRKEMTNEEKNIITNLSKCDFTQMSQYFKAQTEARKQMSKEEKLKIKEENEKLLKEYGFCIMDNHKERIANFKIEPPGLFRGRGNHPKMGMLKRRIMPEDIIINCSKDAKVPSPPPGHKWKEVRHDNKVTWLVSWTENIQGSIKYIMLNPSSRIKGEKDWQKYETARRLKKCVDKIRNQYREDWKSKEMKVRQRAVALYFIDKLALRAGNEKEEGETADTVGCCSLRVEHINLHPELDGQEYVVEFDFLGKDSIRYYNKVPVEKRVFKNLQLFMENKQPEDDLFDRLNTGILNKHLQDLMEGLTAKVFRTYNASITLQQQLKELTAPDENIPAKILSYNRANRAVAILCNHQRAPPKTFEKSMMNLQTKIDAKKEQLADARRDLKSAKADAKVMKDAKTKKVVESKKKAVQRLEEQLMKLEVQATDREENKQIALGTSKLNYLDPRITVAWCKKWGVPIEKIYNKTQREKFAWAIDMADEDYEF
In short: (§1)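 Approx. 2 nM 3′-[³²P]-labeled double-stranded DNA incubated with recombinant Top1 and compound at 0.1, 1, 10 or 100 μM for 20 min at 25 °C. Stopped with 0.5% SDS and run on a denaturing gel. […] Run twice.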

HOP-62 = assay: Growth inhibition of human HOP62 cells by five-dose growth inhibition assay; format: functional
[2] = Growth inhibition of human SF539 cells by five-dose growth inhibition assay; format: functional; conditions: SF-539
UACC-62 = assay: Growth inhibition of human UACC62 cells by five-dose growth inhibition assay; format: functional
MCF7 = assay: Growth inhibition of human MCF7 cells by five-dose growth inhibition assay; format: functional
OVCAR-3 = assay: Growth inhibition of human OVCAR3 cells by five-dose growth inhibition assay; format: functional
[3] = biological target: T1, DNA topoisomerase 1 (Homo sapiens); assay: Inhibition of recombinant topoisomerase 1 (unknown origin) assessed as DNA cleavage using 3'-[32P]-labeled 117-bp DNA oligonucleotide at 100 uM by PAGE assay; in short: as §1
HCT-116 = assay: Growth inhibition of human HCT116 cells by five-dose growth inhibition assay; format: functional
[4] = (§2) Growth inhibition of human NCI60 cells assessed as cell growth at 10 uM; format: functional; conditions: read-out: Activity
In short: (§3)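 NCI-60 single-dose screen at 10 μM across ~60 human cancer cell lines. Reported as growth percent relative to vehicle-treated control, averaged over all lines tested as a mean growth percent.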

[5] = biological target: T1, DNA topoisomerase 1 (Homo sapiens); assay: Inhibition of recombinant topoisomerase 1 (unknown origin) assessed as DNA cleavage using 3'-[32P]-labeled 117-bp DNA oligonucleotide at 0.1 uM by PAGE assay; in short: as §1
[6] = biological target: T1, DNA topoisomerase 1 (Homo sapiens); assay: Inhibition of recombinant topoisomerase 1 (unknown origin) assessed as DNA cleavage using 3'-[32P]-labeled 117-bp DNA oligonucleotide at 1 uM by PAGE assay; set-up: Activity: scale not given: the % may be the effect or the level left; in short: as §1
SN12C = assay: Growth inhibition of human SN12C cells by five-dose growth inhibition assay; format: functional
DU-145 = assay: Growth inhibition of human DU145 cells by five-dose growth inhibition assay; format: functional
NCI60 = assay: as §2; format: functional; in short: as §3
[7] = biological target: Tyrosyl-DNA phosphodiesterase 1 (Homo sapiens, UniProt Q9NUW8); assay: Inhibition of recombinant TPD1 (unknown origin) activity using 3'-phosphotyrosine-containing 5'-[32P]-labeled single-stranded DNA oligonucleotide by PAGE assay
[8] = biological target: T2, Tyrosyl-DNA phosphodiesterase 2 (Homo sapiens, UniProt O95551); assay: Inhibition of human recombinant TPD2 activity using 5'phosphotyrosine-containing 19-mer single-stranded oligonucleotide DNA substrate by PAGE assay
T2 sequence (O95551 whole entry): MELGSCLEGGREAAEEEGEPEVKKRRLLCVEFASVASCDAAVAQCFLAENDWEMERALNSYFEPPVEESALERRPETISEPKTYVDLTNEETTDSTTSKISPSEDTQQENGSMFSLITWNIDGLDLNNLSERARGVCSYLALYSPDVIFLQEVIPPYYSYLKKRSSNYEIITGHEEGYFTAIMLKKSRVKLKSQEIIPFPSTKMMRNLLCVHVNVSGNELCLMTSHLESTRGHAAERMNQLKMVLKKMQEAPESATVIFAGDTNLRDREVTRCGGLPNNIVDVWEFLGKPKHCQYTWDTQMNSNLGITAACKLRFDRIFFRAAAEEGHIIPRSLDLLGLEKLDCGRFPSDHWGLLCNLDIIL

Tyrosyl-DNA phosphodiesterase 1, sequence (Q9NUW8 whole entry): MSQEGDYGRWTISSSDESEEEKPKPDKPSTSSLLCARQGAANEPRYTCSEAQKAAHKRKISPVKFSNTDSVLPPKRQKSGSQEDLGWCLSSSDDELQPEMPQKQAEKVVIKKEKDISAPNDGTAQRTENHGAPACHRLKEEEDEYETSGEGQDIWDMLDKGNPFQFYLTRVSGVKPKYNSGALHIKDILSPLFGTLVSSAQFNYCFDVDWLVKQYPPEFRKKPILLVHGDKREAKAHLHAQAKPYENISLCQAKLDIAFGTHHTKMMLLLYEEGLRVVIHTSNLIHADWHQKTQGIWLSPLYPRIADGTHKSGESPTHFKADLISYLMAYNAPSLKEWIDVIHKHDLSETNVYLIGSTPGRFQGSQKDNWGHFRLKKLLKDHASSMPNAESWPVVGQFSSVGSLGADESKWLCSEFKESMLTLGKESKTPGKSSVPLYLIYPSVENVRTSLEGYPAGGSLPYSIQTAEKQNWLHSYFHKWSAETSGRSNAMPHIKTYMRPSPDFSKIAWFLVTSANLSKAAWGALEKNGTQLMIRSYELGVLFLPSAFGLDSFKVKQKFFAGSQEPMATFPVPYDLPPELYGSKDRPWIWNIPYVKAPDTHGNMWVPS

## O=C1c2ccccc2-c2c1c1ccc(F)cc1c(=O)n2CCCN1CCOCC1
[1]
  inhibition: Active
HOP-62
  GI50: 2090 nM
[2]
  GI50: 2950 nM
UACC-62
  GI50: 1380 nM
MCF7
  GI50: 347 nM
OVCAR-3
  GI50: 4270 nM
[3]
  inhibition: Active
HCT-116
  GI50: 1290 nM
[4]
  growth at 10 µM: 30.3%
[5]
  inhibition: Active
[6]
  Activity: 75%
  inhibition: Active
SN12C
  GI50: 2340 nM

## O=C1c2ccccc2-c2c1c1ccc(F)cc1c(=O)n2CCCn1ccnc1
[1]
  inhibition: Active
HOP-62
  GI50: 490 nM
[2]
  GI50: 417 nM
UACC-62
  GI50: 245 nM
MCF7
  GI50: 135 nM
OVCAR-3
  GI50: 1290 nM
[3]
  inhibition: Active
HCT-116
  GI50: 309 nM
[4]
  growth at 10 µM: -8.15%
[5]
  inhibition: Active
[6]
  Activity: 75%
  inhibition: Active
SN12C
  GI50: 437 nM
DU-145
  GI50: 575 nM

## COC(=O)c1ccc2c3c(n(C[C@H](O)CO)c(=O)c2c1)-c1ccccc1C3=O
NCI60
  Activity: inactive
[6]
  Activity: 20%

## O=C1c2ccccc2-c2c1c1ccncc1c(=O)n2CCCN1CCOCC1
NCI60
  Activity: inactive
[6]
  Activity: 50%

## O=C1c2ccccc2-c2c1c1ccc(Cl)cc1c(=O)n2CCCn1ccnc1
[1]
  inhibition: Active
[2]
  GI50: 204 nM
UACC-62
  GI50: 74 nM
MCF7
  GI50: 31 nM
[3]
  inhibition: Active
[4]
  growth at 10 µM: 0.06%
[5]
  inhibition: Active
[6]
  Activity: 75%
  inhibition: Active
SN12C
  GI50: 110 nM

## O=C1c2ccccc2-c2c1c1ccc(C(F)(F)F)cc1c(=O)n2CCCn1ccnc1
HOP-62
  GI50: 407 nM
[2]
  GI50: 1290 nM
UACC-62
  GI50: 537 nM
MCF7
  GI50: 257 nM
OVCAR-3
  GI50: 1510 nM
HCT-116
  GI50: 646 nM
[4]
  growth at 10 µM: 6.57%
[6]
  Activity: 20%
SN12C
  GI50: 1780 nM
DU-145
  GI50: 1100 nM

## COC(=O)c1ccc2c3c(n(CCCn4ccnc4)c(=O)c2c1)-c1ccccc1C3=O
HOP-62
  GI50: 589 nM
[2]
  GI50: 490 nM
UACC-62
  GI50: 100000 nM
MCF7
  GI50: 316 nM
OVCAR-3
  GI50: 100000 nM
HCT-116
  GI50: 398 nM
[4]
  growth at 10 µM: 62.1%
[6]
  Activity: 50%
SN12C
  GI50: 525 nM
DU-145
  GI50: 692 nM

## O=C1c2ccccc2-c2c1c1ccc(Cl)cc1c(=O)n2CCCN1CCOCC1
[1]
  inhibition: Active
HOP-62
  GI50: 2140 nM
[2]
  GI50: 2400 nM
UACC-62
  GI50: 3310 nM
MCF7
  GI50: 372 nM
OVCAR-3
  GI50: 6030 nM
[3]
  inhibition: Active
HCT-116
  GI50: 1620 nM
[4]
  growth at 10 µM: 44.7%
[5]
  inhibition: Active
[6]
  Activity: 50%
  inhibition: Active
SN12C
  GI50: 5010 nM
DU-145
  GI50: 4070 nM

## O=C1c2ccccc2-c2c1c1ccc(I)cc1c(=O)n2C[C@H](O)CO
[2]
  GI50: 3020 nM
[7]
  IC50: > 111000 nM
UACC-62
  GI50: 2140 nM
MCF7
  GI50: 331 nM
OVCAR-3
  GI50: 5270 nM
HCT-116
  GI50: 631 nM
[4]
  growth at 10 µM: 39.7%
[6]
  Activity: 50%
SN12C
  GI50: 4270 nM
[8]
  IC50: > 111000 nM

## O=C1c2ccccc2-c2c1c1ccc(I)cc1c(=O)n2CCCN1CCOCC1
[1]
  inhibition: Active
[3]
  inhibition: Active
[4]
  growth at 10 µM: 96%
[5]
  inhibition: Active
[6]
  Activity: 20%
  inhibition: Active
